Reference: ChEMBL document CHEMBL1152461, “Tetracycline-inducible expression of individual secreted aspartic proteases in Candida albicans allows isoenzyme-specific inhibitor screening” (Antimicrob Agents Chemother, 2008)
Activity calls are given as the source filed them. The calls are words filed in the database; no cut-off is given here.

How the values were obtained:
[1] = target: Secreted aspartic protease 3 (Candida albicans) (UniProt P0CY28); assay: Inhibition of SAP3-dependent growth in Candida albicans SAP2MS4B expressing SAP3ex4A at 7.3 uM incubated in YCB-BSA medium
In short: (§1)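 Overnight SD-medium (30°C) preculture diluted 1:100 into YCB-BSA (yeast carbon base plus 4 g/liter BSA as sole nitrogen source) adjusted to pH 4.0, with 50 μg/ml doxycycline to induce Tet-promoter SAP expression; incubated 30°C. Pepstatin A 7.3 μM or HIV protease inhibitors 100 μM (0.125% DMSO final); DMSO-only control. Growth followed as OD600 over time.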

[2] = target: Secreted aspartic protease 6 (Candida albicans) (UniProt P43095); assay: Inhibition of SAP6-dependent growth in Candida albicans SAP2MS4B expressing SAP6ex4A at 7.3 uM incubated in YCB-BSA medium
In short: (§2)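 Overnight SD-medium (30°C) preculture diluted 1:100 into YCB-BSA (4 g/liter BSA as sole nitrogen source) adjusted to pH 5.0, with 25 μg/ml doxycycline inducing Tet-promoter SAP expression; incubated 37°C. Pepstatin A 7.3 μM or HIV protease inhibitors 100 μM (0.125% DMSO final); DMSO-only control. OD600 monitored over time.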

[3] = target: Secreted aspartic protease 8 (Candida albicans) (UniProt O42778); assay: Inhibition of SAP8-dependent growth in Candida albicans SAP2MS4B expressing SAP8ex4A at 7.3 uM incubated in YCB-BSA medium; in short: as §1
[4] = target: T1, Secreted aspartic protease 5 (Candida albicans (strain SC5314 / ATCC MYA-2876) (Yeast)) (UniProt P43094); assay: Inhibition of SAP5-dependent growth in Candida albicans SAP2MS4B expressing SAP5ex4A at 7.3 uM incubated in YCB-BSA medium; in short: as §2
T1 sequence (whole entry): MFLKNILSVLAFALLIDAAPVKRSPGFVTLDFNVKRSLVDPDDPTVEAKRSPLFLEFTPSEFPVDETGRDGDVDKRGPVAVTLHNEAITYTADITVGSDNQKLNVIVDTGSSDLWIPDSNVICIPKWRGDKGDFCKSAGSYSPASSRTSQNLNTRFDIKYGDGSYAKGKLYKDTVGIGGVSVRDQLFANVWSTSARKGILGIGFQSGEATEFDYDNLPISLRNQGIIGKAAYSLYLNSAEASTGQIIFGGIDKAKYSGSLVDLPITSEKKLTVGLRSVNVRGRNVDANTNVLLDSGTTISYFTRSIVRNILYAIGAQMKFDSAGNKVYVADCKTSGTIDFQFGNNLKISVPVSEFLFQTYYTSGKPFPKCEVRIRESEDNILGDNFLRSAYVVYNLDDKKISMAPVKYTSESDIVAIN

[5] = target: T2, Secreted aspartic protease 9 (Candida albicans) (UniProt O42779); assay: Inhibition of SAP9-dependent growth in Candida albicans SAP2MS4B expressing SAP9deltaC493 at 7.3 uM incubated in YCB-BSA medium; in short: as §2
T2 sequence (whole entry): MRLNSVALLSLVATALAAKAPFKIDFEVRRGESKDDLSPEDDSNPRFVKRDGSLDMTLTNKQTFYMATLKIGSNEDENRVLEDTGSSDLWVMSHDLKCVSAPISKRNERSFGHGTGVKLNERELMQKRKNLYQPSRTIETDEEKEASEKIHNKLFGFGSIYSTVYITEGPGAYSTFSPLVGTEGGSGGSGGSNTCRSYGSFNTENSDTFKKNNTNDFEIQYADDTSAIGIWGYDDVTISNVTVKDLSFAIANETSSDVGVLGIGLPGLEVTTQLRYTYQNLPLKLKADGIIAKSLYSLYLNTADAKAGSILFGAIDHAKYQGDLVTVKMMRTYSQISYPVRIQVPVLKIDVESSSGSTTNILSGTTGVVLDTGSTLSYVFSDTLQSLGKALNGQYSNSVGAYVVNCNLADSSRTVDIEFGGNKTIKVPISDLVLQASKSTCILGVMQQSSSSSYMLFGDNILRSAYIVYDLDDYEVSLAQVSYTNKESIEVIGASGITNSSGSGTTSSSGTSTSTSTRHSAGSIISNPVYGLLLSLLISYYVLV

[6] = target: Secreted aspartic protease 1 (Candida albicans) (UniProt P0CY26); assay: Inhibition of SAP1-dependent growth in Candida albicans SAP2MS4B expressing SAP1ex4A at 7.3 uM incubated in YCB-BSA medium; in short: as §1
[7] = target: Candidapepsin-4 (Candida albicans (strain WO-1) (Yeast)) (UniProt P43093); assay: Inhibition of SAP4-dependent growth in Candida albicans SAP2MS4B expressing SAP4ex4A at 7.3 uM incubated in YCB-BSA medium; in short: as §2
[8] = target: Secreted aspartic protease 1 (Candida albicans) (UniProt P0CY26); assay: Inhibition of SAP1-dependent growth in Candida albicans SAP2MS4B expressing SAP1ex4A at 100 uM incubated in YCB-BSA medium; in short: as §1
[9] = target: T2, Secreted aspartic protease 9 (Candida albicans); assay: Inhibition of SAP9-dependent growth in Candida albicans SAP2MS4B expressing SAP9deltaC493 at 100 uM incubated in YCB-BSA medium; in short: as §2
[10] = target: T1, Secreted aspartic protease 5 (Candida albicans (strain SC5314 / ATCC MYA-2876) (Yeast)); assay: Inhibition of SAP5-dependent growth in Candida albicans SAP2MS4B expressing SAP5ex4A at 100 uM incubated in YCB-BSA medium; in short: as §2
[11] = target: Secreted aspartic protease 8 (Candida albicans) (UniProt O42778); assay: Inhibition of SAP8-dependent growth in Candida albicans SAP2MS4B expressing SAP8ex4A at 100 uM incubated in YCB-BSA medium; in short: as §1
[12] = target: Secreted aspartic protease 6 (Candida albicans) (UniProt P43095); assay: Inhibition of SAP6-dependent growth in Candida albicans SAP2MS4B expressing SAP6ex4A at 100 uM incubated in YCB-BSA medium; in short: as §2
[13] = target: Candidapepsin-4 (Candida albicans (strain WO-1) (Yeast)) (UniProt P43093); assay: Inhibition of SAP4-dependent growth in Candida albicans SAP2MS4B expressing SAP4ex4A at 100 uM incubated in YCB-BSA medium; in short: as §2
[14] = target: Secreted aspartic protease 3 (Candida albicans) (UniProt P0CY28); assay: Inhibition of SAP3-dependent growth in Candida albicans SAP2MS4B expressing SAP3ex4A at 100 uM incubated in YCB-BSA medium; in short: as §1
[15] = target: Secreted aspartic protease 2 (Candida albicans) (UniProt P0CS83); assay: Inhibition of SAP2-dependent growth in Candida albicans SAP2MS4B expressing SAP2ex4A at 100 uM incubated in YCB-BSA medium; in short: as §1
Chain of Secreted aspartic protease 2 (Candida albicans) (P0CS83 57-398 limits assumed): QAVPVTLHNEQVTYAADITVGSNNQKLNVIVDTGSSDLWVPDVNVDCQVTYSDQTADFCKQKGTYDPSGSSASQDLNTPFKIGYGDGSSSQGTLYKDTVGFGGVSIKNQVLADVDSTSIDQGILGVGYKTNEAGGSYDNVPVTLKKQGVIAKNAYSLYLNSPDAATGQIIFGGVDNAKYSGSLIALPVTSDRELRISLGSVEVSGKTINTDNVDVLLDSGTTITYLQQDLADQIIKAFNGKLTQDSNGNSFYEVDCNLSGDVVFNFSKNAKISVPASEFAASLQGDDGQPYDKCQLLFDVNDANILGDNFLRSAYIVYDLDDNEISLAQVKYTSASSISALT

Chain of Candidapepsin-4 (Candida albicans (strain WO-1) (Yeast)) (P43093 whole entry): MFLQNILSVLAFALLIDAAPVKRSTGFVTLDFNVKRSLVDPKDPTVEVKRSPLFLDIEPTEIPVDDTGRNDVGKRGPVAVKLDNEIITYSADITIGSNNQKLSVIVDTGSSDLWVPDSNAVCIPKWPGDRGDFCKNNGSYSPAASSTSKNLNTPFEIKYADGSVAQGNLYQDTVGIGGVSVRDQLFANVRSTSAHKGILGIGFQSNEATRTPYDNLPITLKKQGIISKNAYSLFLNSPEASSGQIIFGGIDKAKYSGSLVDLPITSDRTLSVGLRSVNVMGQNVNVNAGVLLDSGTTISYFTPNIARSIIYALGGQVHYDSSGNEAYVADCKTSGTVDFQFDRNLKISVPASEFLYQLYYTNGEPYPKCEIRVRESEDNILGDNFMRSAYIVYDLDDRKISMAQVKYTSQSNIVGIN
Chain of Secreted aspartic protease 1 (Candida albicans) (P0CY26 whole entry): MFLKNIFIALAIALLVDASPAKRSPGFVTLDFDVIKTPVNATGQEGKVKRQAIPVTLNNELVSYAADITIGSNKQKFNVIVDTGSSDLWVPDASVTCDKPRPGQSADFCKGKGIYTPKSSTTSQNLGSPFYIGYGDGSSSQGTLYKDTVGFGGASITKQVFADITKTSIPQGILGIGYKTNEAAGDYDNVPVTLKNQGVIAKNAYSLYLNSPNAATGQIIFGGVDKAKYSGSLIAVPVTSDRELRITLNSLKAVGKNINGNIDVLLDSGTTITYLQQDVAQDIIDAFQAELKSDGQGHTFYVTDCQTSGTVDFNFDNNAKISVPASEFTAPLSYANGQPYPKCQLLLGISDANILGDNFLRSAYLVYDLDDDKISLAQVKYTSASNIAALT
Chain of Secreted aspartic protease 8 (Candida albicans) (O42778 whole entry): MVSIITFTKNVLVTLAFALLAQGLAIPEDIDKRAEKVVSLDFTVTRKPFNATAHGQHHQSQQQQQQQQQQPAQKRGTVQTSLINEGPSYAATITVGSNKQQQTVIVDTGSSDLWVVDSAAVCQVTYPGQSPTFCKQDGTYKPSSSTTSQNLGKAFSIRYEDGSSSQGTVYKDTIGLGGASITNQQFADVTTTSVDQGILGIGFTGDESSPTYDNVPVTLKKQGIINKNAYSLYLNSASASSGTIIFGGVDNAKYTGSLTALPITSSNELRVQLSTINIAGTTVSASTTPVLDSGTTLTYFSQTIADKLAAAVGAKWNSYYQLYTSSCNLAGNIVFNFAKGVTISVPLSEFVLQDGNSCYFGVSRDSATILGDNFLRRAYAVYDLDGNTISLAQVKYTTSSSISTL
Chain of Secreted aspartic protease 6 (Candida albicans) (P43095 whole entry): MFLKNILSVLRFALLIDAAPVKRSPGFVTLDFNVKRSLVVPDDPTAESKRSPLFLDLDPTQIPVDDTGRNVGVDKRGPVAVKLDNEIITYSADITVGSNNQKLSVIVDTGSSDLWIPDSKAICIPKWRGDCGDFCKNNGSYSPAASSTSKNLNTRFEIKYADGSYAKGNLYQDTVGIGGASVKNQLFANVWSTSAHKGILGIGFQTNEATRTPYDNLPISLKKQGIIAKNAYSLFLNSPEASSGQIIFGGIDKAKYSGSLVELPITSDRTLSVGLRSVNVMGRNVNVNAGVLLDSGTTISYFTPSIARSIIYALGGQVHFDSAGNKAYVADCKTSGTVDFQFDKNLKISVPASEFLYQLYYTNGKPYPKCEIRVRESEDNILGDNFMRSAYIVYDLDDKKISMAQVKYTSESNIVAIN
Chain of Secreted aspartic protease 3 (Candida albicans) (P0CY28 whole entry): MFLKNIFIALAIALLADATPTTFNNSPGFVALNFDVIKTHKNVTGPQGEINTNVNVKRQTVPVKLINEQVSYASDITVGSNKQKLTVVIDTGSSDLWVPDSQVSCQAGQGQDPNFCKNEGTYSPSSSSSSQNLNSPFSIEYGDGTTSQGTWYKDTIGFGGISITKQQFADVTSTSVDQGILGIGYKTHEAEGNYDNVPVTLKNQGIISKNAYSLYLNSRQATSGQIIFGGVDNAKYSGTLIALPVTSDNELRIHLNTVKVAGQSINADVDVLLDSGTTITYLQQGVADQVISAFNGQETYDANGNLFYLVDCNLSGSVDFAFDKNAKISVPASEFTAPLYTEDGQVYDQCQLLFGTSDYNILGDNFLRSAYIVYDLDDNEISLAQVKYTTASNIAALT

Structure (SMILES) | Activity [1] | Activity [2] | Activity [3] | Activity [4] | Activity [5] | Activity [6] | Activity [7] | Activity [8] | Activity [9] | Activity [10] | Activity [11] | Activity [12] | Activity [13] | Activity [14] | Activity [15]
CC(C)CC(=O)N[C@H](C(=O)N[C@H](C(=O)N[C@@H](CC(C)C)[C@@H](O)CC(=O)N[C@@H](C)C(=O)N[C@@H](CC(C)C)[C@@H](O)CC(=O)O)C(C)C)C(C)C | Active | Active | Active | Active | Active | Active | Active |  |  |  |  |  |  |  | 
CC(C)(C)NC(=O)[C@@H]1C[C@@H]2CCCC[C@@H]2CN1C[C@@H](O)[C@H](Cc1ccccc1)NC(=O)[C@H](CC(N)=O)NC(=O)c1ccc2ccccc2n1 |  |  |  |  |  |  |  | Active | inactive | inactive | inactive | inactive | inactive |  | 
CC(C)c1nc(CN(C)C(=O)N[C@H](C(=O)N[C@@H](Cc2ccccc2)C[C@H](O)[C@H](Cc2ccccc2)NC(=O)OCc2cncs2)C(C)C)cs1 |  |  |  |  |  |  |  | Active | inactive | inactive | inactive | inactive | inactive | Active | Active
